Data set [1] can be described thus: Dissociation constant, pKa of the compound. The data set is classed as physicochemical. The gist of the method: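 UV titration across pH. Molar extinction coefficient read at the two wavelengths where ε changes most between acidic and basic solution, then plotted against pH. pKa taken as the pH midway between the horizontal sections of the curve.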
Data set [2] can be described thus: Inhibition of telomerase by TRAP assay. The arrangement: species or system Homo sapiens. The gist of the method:
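Cell-free modified TRAP using A2780 ovarian carcinoma extract, 0.04 μg protein. TS primer extended in TRAP buffer pH 8.3 with 68 mM KCl, 1.5 mM MgCl2, 50 μM dNTPs and [32P]dCTP, agent up to 50 μM final, 20 min at 25 °C. Then 31 PCR cycles; products read by denaturing gel phosphorimaging or filter scintillation counting.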

For data set [3], the species on record is Homo sapiens. Nature of the data set: Induction of G-quadruplex in G-rich human telomere 21 DNA assessed as circular dichroism spectral change at 50 uM. Put shortly:
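Telo21 at 5 μM strand in 10 mM Tris-HCl pH 7.4, no metal ions, compound at 50 μM. Annealed at 90 °C, cooled slowly, held at 4 °C for several hours. CD recorded 320–200 nm, 16 scans at 100 nm/min, 1 nm bandwidth, buffer baseline subtracted.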
(Circular dichroism is the unequal absorption of left and right circularly polarised light.)

The species entered for data set [4] is Homo sapiens. In words: Induction of G-quadruplex in G-rich human telomere 21 DNA in presence of 100 mM K+ ions by EMSA. The gist of the method:
(§1)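 Native-gel shift of 20 μM telo21 in 10 mM Tris-HCl pH 7.4, with or without 100 mM KCl, heated 95 °C for 10 min then cooled. Compound titrated in at increasing concentrations and incubated 4–8 h at room temperature. Run on native 15% PAGE in TBE for 2 h, silver-stained; G-quadruplex and single-strand bands scored.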
(A gel shift assay detects complexes by their altered migration in electrophoresis.)

Data set [5] is filed under the species Homo sapiens. In words: Destruction of parallel G-quadruplexes in mixed G-quadruplex human telomere 21 DNA in presence of 0.1 M potassium.
For data set [6], the species on record is Homo sapiens. In words: Induction of G-quadruplex in G-rich human telomere 21 DNA by EMSA. Put shortly: as §1

Calls of active or inactive are those of the source. The calls are words filed in the database; no cut-off is given here.

On to `CN(C)CCNc1c2ccccc2nc2c1[nH]c1ccccc12`, for which the pKa in data set [1] came to 8.3. The molecule also had an IC50 in data set [2] of 1.12 µM. Besides, the result in data set [3] was Active.
In turn, `OCCCNc1c2ccccc2nc2c1oc1ccccc12` showed a pKa in data set [1] of 8.2. Moreover, inhibition in data set [2] was half-maximal at 8.12 µM (IC50). The outcome in data set [3] was Active.
Taken in the same sequence, the figures for `OCCNc1c2ccccc2nc2c1oc1ccccc12` were 8.2, 12.3 µM and “Active”.
As for `c1ccc2c(NCCN3CCOCC3)c3[nH]c4ccccc4c3nc2c1`, the outcome in data set [4], in data set [5], in data set [6] and in data set [3] was Active. The molecule also returned a pKa in data set [1] of 8.4. This molecule also showed an IC50 in data set [2] of 0.55 µM.
Take `CN(C)CCCNc1c2ccccc2nc2c1[nH]c1ccccc12`: the pKa in data set [1] is 8.4. The IC50 in data set [2] was 0.44 µM. For the same molecule, the outcome in data set [3] was Active.
On the same counts, the results for `OCCNc1c2ccccc2nc2c1[nH]c1ccccc12` are 8.3, 2.35 µM and “Active”.
`c1ccc2nc3c(cc2c1)[nH]c1ccccc13` [QUINDOLINE] came in with a pKa in data set [1] of 4.2. In addition, the IC50 in data set [2] was > 138 µM.
In the case of `c1ccc2c(NCCN3CCOCC3)c3oc4ccccc4c3nc2c1`, the pKa in data set [1] was determined as 8.2. The same molecule gave an IC50 in data set [2] of 4.38 µM. In data set [3], the result was Active.
On the same counts, the results for `CN(C)CCNc1c2ccccc2nc2c1oc1ccccc12` are 8.2, 7.11 µM and “Active”.
Taken in the same sequence, the figures for `OCCCNc1c2ccccc2nc2c1[nH]c1ccccc12` were 8.3, 1.55 µM and “Active”.
Taken in the same sequence, the figures for `CN(C)CCCNc1c2ccccc2nc2c1oc1ccccc12` were 8.3, 3.29 µM and “Active”.

Usually pKa stands for the pH at which an ionisable group is half protonated. A low value points to a stronger acid or weaker base. By IC50 is commonly meant the concentration that inhibits the measured activity by half.

Values taken from ChEMBL document CHEMBL1139482, “Synthesis and evaluation of quindoline derivatives as G-quadruplex inducing and stabilizing ligands and potential inhibitors of telomerase” (J Med Chem, 2005).
